Compounds with a hit are over-represented: about 5.8% of the library has one in this group of screens.
WT yeast gro inh = growth inhibition of WT yeast, mitochondrial fusion screen; mitochondrial fusion phenotypic screen, WT strain; inhibition, % at 10 µM; 190,000 tested, 2.1% active; AID 1362; in the data active = inhibition above about 58%; tested in S. cerevisiae
14-3-3 Bad inh = disrupts binding of bovine 14-3-3 zeta to phospho-Bad peptide; P63103; TR-FRET 14-3-3zeta/Dy647-pBad peptide displacement, 1 h; inhibition, % at 21.7 µM; 220,000 tested, 0.71% active; AID 781;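 active = inhibition above about 70%, limit read from the data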;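 note: 0% = full 14-3-3 plus peptide FRET controls and 100% = background without 14-3-3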
RBBP9 inh = inhibitors of human serine hydrolase RBBP9; O75884; recombinant RBBP9, FP-Rh probe fluorescence polarization; inhibition, % at 7.94 µM; 220,000 tested, 0.2% active; AID 1515;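 active = inhibition above the campaign mean of all tested compounds plus 3 SD, cut at about 14% in these data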;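 note: plate controls were DMSO wells with RBBP9 for no effect and wells lacking RBBP9 protein for full effect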
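system = RBBP9 protein | input = RBBP9 at 2.5 µM in dispensed solution, before mixing | measured by = fluorescence polarization (mP), excitation 525 nm, emission 598 nm | incubation = enzyme-compound preincubation 30 min, then probe labeling 45 min, 25 °C | buffer or medium = Tris-NaCl-Pluronic buffer, pH 8.0 | compound = single dose 7.94 µM | also added = FP-Rh probe, 375 nM dispensing solution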
KCC2 mod = KCC2 (human) Cl- transport modulation. 190,000 tested, 2.2% active. KCC2 cells, thallium flux FluoZin-2 fluorescence. B-score of Tl+ flux slope (higher = more flux/activation; lower = inhibition) at 10 µM. AID 1456. Q9H2X9;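 active = thallium flux slope and its plate-corrected score both differing from the plate sample mean at a set confidence after two filtering rounds, in either direction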;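 note: slope of fluorescence scaled to starting intensity during 10 to 20 s after thallium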
p47phox inh = p47phox (human) inhibition; P14598; p47phox/p22phox peptide binding, fluorescence polarization, 2 h; inhibition, % at 24.7 µM; 220,000 tested, 0.53% active;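 active = inhibition above about 30%, limit read from the data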;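 note: 0% = p47phox with labelled peptide and 100% = labelled peptide alone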
Target sequence (P14598 whole entry, looked up): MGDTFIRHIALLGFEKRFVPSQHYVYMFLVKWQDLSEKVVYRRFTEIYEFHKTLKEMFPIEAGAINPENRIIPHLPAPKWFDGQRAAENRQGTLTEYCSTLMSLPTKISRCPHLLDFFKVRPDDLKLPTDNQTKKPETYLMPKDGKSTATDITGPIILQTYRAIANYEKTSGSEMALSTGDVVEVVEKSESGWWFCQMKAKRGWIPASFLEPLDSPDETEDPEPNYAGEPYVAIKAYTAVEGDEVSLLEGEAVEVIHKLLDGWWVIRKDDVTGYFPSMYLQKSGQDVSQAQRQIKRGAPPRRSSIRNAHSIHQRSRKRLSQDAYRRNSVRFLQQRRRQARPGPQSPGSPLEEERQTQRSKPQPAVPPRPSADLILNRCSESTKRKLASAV
ROMK mod = human ROMK K+ channel modulation, primary screen; Tet-inducible ROMK, thallium flux fluorescence; actives lie on both sides; 130,000 tested, 2% active; B-score at 10 µM; P48048;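 active = signal ratio slope over the read window, or its plate-corrected B-score, at least 3 SD from the plate mean, either direction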;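 note: B-score of the F/F0 ratio slope over 7 to 12 s after thallium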
Target sequence (P48048 whole entry, looked up): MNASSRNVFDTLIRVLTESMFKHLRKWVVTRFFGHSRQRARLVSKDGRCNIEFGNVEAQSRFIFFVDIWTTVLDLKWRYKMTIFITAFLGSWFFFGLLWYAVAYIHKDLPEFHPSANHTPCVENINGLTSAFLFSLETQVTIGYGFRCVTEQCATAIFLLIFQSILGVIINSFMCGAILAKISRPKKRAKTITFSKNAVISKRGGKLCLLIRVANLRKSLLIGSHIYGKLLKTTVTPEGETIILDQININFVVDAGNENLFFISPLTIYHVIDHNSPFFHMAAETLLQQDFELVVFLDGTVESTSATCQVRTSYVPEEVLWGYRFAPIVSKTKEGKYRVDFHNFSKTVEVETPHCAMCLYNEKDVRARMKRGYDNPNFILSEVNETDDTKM
KCC2 sec1 = confirmation of human KCC2 transport modulators | shares compounds with KCC2 mod | HEK293-KCC2, thallium flux, FluoZin2 fluorescence; hits give high values | normalised thallium flux (F/F0 slope) at 10 µM | 3,700 tested, 15% active | AID 1713;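 active = thallium flux slope above the same plate's solvent-only control mean plus 3 SD; inconclusive = the two replicate wells disagree; inactive = no significant difference from solvent-only control wells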
KCC2 bumet counter = thallium flux despite bumetanide block in KCC2 cells, secondary assay 3 | 3,700 tested, 49% active | shares compounds with KCC2 mod | normalized thallium flux at 10 µM | HEK293-KCC2 + bumetanide/ouabain, thallium flux FluoZin2; hits give high values;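 active = thallium entry rate above the same plate's blocked-transporter control wells by more than 3 SD; inconclusive = the two repeat wells disagree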;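 note: raw slope of fluorescence over initial fluorescence between 10 and 20 s after thallium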
KCC2 sec2 = KCC2 (human) modulation, second secondary assay; shares compounds with KCC2 mod; normalized thallium flux at 10 µM; 3,700 tested, 23% active; AID 1715; HEK293-KCC2, thallium flux FluoZin2 fluorescence; actives lie on both sides; F/F0 rise rate, 10–20 s post-thallium;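 active = thallium flux slope more than 3 SD above or below the plate's solvent-only control mean, mostly below; inconclusive = the two repeat wells disagreed; inactive = no significant shift from solvent-only controls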;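 note: raw slope with 0.1% DMSO as baseline and bumetanide as block control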
HEK293 Tl flux = parental HEK flux effect, counter-screen | 3,700 tested, 46% active | AID 1716 | HEK293 parental cells, thallium flux FluoZin2, ouabain; baseline-ratio fluorescence slope, 10–20 s after thallium | thallium flux rate (normalised fluorescence) at 10 µM | shares compounds with KCC2 mod;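 active = thallium flux rate significantly above the same plate's solvent-only control wells, beyond their mean plus 3 SD; inconclusive = the two replicate wells gave conflicting results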
KCC2 ouabain = modulates human KCC2 on retest with ouabain; HEK293-KCC2, thallium flux FluoZin2 fluorescence; bidirectional: low = inhibitor, high = activator; raw Tl+ flux slope (below DMSO = inhibition, above = activation) at 10 µM; 3,700 tested, 48% active; AID 1717; shares compounds with KCC2 mod;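 active = thallium flux slope beyond 3 SD from same-plate DMSO control mean in most replicates, usually higher, sometimes lower; inconclusive = repeat tests gave conflicting results; inactive = no significant difference from controls in most replicates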;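 note: slope of initial-normalized fluorescence between seconds 10 and 20 after thallium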
HEK293 Tl flux2 = acts in parental HEK cells, second KCC2 counter-screen | shares compounds with KCC2 mod | thallium flux slope at 10 µM | 3,700 tested, 33% active | HEK293 parental, thallium flux FluoZin-2 fluorescence slope;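 active = thallium flux slope above the same plate's solvent-control mean plus 3 SD in both duplicate wells; inconclusive = duplicate wells that disagreed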;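 note: run without ouabain in cells lacking the KCC2 cotransporter; slope of fluorescence scaled to its starting value between 10 and 20 s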
The depositor's hits bear a star; ? = inconclusive; . = no result given; [ ] = dose if it differs, or a comment.

SMILES	WT yeast gro inh	14-3-3 Bad inh	RBBP9 inh	KCC2 mod	p47phox inh	ROMK mod	KCC2 sec1	KCC2 bumet counter	KCC2 sec2	HEK293 Tl flux	KCC2 ouabain	HEK293 Tl flux2
CCOc1cccc2cc(-c3nnc(NCc4ccc5c(c4)OCO5)s3)c(=O)oc12	-12.8	83.1*[fluorescence artefact?]	-2.4	-0.0342	66.9*	.	.	.	.	.	.	.
Fc1ccc(CNc2ncnc3c2cnn3-c2ccccc2)cc1	7.6	5.2	-7.1	-0.876	-8.8	.	.	.	.	.	.	.
O=C(NCCCn1ccnc1)C(=O)c1c[nH]c2ccccc12	-21.7	-3.0	0.8	0.773	6.5	-0.378	.	.	.	.	.	.
O=C(Nc1nc(-c2ccc(F)c(F)c2)cs1)c1cnccn1	.	22.7	8.1	0.923	-10.1	.	.	.	.	.	.	.
CCOc1c(Cl)cc(C(=O)Nc2cccc(C(=O)O)c2)cc1Cl	-1.4	-9.1	-7.4	-0.834	-1.5	0.233	.	.	.	.	.	.
Cc1cccc(N2CC(O)(c3cccs3)[N+]3=C2CCCC3)c1 (stereo unspecified)	0.1	1.4	-5.1	0.293	1.2	-1.1	.	.	.	.	.	.
CC(C)NC(=S)N=Nc1c(O)[nH]c2ccc(C(C)C)cc12	13.1	10.4	4.8	4.05*	-2.5	.	0.0079	0.0129*	0.0315	0.0149*	?	0.014*
S=c1[nH]nc(-c2ccco2)n1/N=C/C(Cl)=C/c1ccccc1	.	-13.6	-0.5	33.9*	-15.0	.	0.0163*	0.139*	0.0377	0.0289*	0.0671*	0.0149*
Cc1nc2c(c(=O)n1CCC1=CCCCC1)c1nc3ccccc3nc1n2/N=C/c1ccco1	.	.	-8.6	-5.85*	-89.9	.	0.0062	0.00456	0.0289	0.00734	0.0186	0.0114
Cc1ccc(/C=C2\CC(C)CC3=C2NC(=S)NC3c2ccc(C)cc2)cc1 (stereo unspecified)	.	-6.6	-10.7	.	-13.9	.	.	.	.	.	.	.
NS(=O)(=O)c1ccc(CCn2c(=S)[nH]c3ccc(F)cc3c2=O)cc1	-34.1	-7.1	-10.5	3.14*	2.6	0	?	0.00721	0.0304	0.00926*	0.0202	0.0111*
Cc1ccsc1-c1nc(CN2CCCC2c2ccc(F)cc2)c(C)o1 (stereo unspecified)	16.0	-4.6	-8.1	0.225	-87.1	0.896	.	.	.	.	.	.
O=C(O)c1ccccc1-c1ccccc1C(=O)Nc1ccc(-c2nc3cc(Cl)ccc3o2)cc1	.	-12.7	-14.6	-3.66*	-43.7	.	0.00751	0.00484	0.019*	0.00767	0.0118*	0.0105
Cc1ccc(NC(=S)NNc2ncc(C(F)(F)F)cc2Cl)cc1	25.3	-10.6	6.8	16.7*	-1.9	.	?	0.0783*	0.0314	0.0126*	0.0418*	0.0118*
Cc1sc2nc(SCC(=O)NCCO)n(C)c(=O)c2c1C	5.7	4.0	4.8	.	-11.9	0.119	.	.	.	.	.	.
CCCc1nn2c(=O)cc(O)nc2s1	-15.6	-26.2	-1.6	-0.366	-18.3	0.352	.	.	.	.	.	.
Cc1cccnc1NC(=O)NC(=O)c1ccc(C(C)(C)C)s1	.	-2.7	-0.2	-0.145	-8.6	0.229	.	.	.	.	.	.
CCN(CC)C(=S)SCC(=O)Nc1ncc2c(n1)CC(C)(C)CC2=O	.	-11.3	0.3	5.63*	-11.8	.	0.00575	0.00494	0.0311	0.00745	0.0191	0.0112
CS(=O)(=O)N1CCC(Oc2ccccc2C(=O)NC(C2CC2)C2CC2)CC1	-20.7	-12.7	-6.4	-0.369	-12.4	1.44	.	.	.	.	.	.
COCCCn1c(=S)[nH]c2sc3c(c2c1=O)CCCS3	6.4	-6.0	-11.1	52.6*	-11.3	0.864	0.0333*	0.0929*	0.0493*	0.0683*	0.0771*	0.0289*
O=C(CSc1nnnn1-c1ccccc1)N1CCc2ccccc21	-1.8	12.7	0.7	-1.27	-11.2	0.0017	.	.	.	.	.	.
Cc1cc(C=C2C(=O)c3ccccc3C2=O)c(C)n1-c1ccc(C(=O)O)cc1	5.9	-3.1	-2.7	-2.12	-15.2	-0.724	.	.	.	.	.	.
CNCCOc1ccccc1OC(C)C	-9.8	3.0	-1.4	-0.203	-1.4	0.558	.	.	.	.	.	.
C/C(=N\NC(=S)NCCc1ccccc1)c1ccc(Cl)cc1	51.1	-19.2	-17.5	6.24*	-18.1	0.312	0.00608	0.0144*	0.0297	0.014*	0.0231	?
NC(=O)COC(=O)/C=C/c1cccc(Br)c1	-12.4	-2.7	-11.9	-7.7*	-10.0	0.306	0.0092	0.00641	0.0333	0.00791	0.0212	0.0103
SMILES	WT yeast gro inh	14-3-3 Bad inh	RBBP9 inh	KCC2 mod	p47phox inh	ROMK mod	KCC2 sec1	KCC2 bumet counter	KCC2 sec2	HEK293 Tl flux	KCC2 ouabain	HEK293 Tl flux2
Cc1cccc(-c2nc(CS(=O)CC(=O)N3CCc4ccccc4C3)c(C)o2)c1 (stereo unspecified)	7.5	0.6	-3.1	.	-6.3	.	0.00737	0.00533	?	0.007	?	0.0104
CC(OC(=O)c1cc2sccc2n1C)C(=O)NCCc1ccccc1 (stereo unspecified)	2.2	-3.2	0.2	-5.61*	-4.0	.	0.0087	?	?	0.00691	0.0139*	0.0106
COc1cccc(C(=O)NC2CC3CCCC(C2)N3S(=O)(=O)c2ccccc2)c1 (stereo unspecified)	.	-2.5	5.2	.	-12.3	.	.	.	.	.	.	.
CC(C)c1ccc(OCC(=O)NNC(=O)c2cnccn2)cc1	.	2.5	-5.1	5.71*	-10.4	.	0.00764	0.0109*	0.0333	0.0118*	0.0241*	0.0154*
COc1cc(NC(C)=O)c2ncccc2c1NC(C)=O	.	2.4	-1.4	.	-0.4	.	.	.	.	.	.	.
Cc1ccc(CN(C)C(=O)c2cc(COc3ccc(F)cc3Cl)on2)o1	18.7	-7.1	-3.1	.	-7.6	-0.742	0.00698	0.00533	0.0258*	0.00721	?	0.0105
COc1ccccc1N1CCN(C(=S)NC(=O)/C=C/c2ccc(F)cc2)CC1	.	1.7	-5.4	26.9*	-24.5	.	0.00554	0.0394*	0.0336	0.0155*	0.0315*	0.0181*
Cc1ccc(C(=O)Nc2ncc(Cc3ccc(F)cc3)s2)o1	14.1	12.0	-7.3	-4.83*	-9.9	.	0.00749	0.007	0.0307	?	0.0179	?
COCCN(C(=O)CSc1nc2ccccc2c(=O)n1CC(C)C)c1c(N)n(Cc2ccccc2)c(=O)[nH]c1=O	20.6	-1.5	3.1	13.4*	-11.5	-0.0977	0.0118*	0.0539*	0.0375	0.024*	0.05*	0.016*

Source: PubChem (several laboratories)
